This is a sample that favours compounds with a hit; in the whole collection about 3.1% have one here.
CHO parental Ca: counter-screen: ATP calcium response change in parental CHO cells; parental CHO-K1, ATP-induced calcium, Fluo-8 fluorescence; AID 463079; actives 0.63% (n = 330,000); inhibition, % at 5.6 µM;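 active means inhibition above that plate's mean sample inhibition plus 3 SD, cut at about 26% in these data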
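Material: Parental CHO cells | Reagent: ATP | Compound dosing: Single nominal dose of 5.6 µM per compound | Detection: Intracellular calcium via Fluo-8 no-wash fluorescent dye | Read-out: % inhibition of ATP-induced calcium mobilization | Benchmarks: Low control ATP plus DMSO, high control DMSO only | Replicates: Singlicate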
GalR3 antagonist: blocks the human galanin receptor 3 | O60755 | HEK293 GalR3-CNG cAMP membrane potential fluorescence; galR3 body fused to GalR1 C-terminus | inhibition, % at 3 µM | actives 0.44% (n = 360,000);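 active means inhibition above the screen-wide average plus 3 SD, cut at about 13% in these data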;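 further: forskolin and galanin both at EC90 stimulate the cells; cAMP rise reported by CNG channel membrane potential dye signal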
Target sequence (O60755 1-299 limits assumed): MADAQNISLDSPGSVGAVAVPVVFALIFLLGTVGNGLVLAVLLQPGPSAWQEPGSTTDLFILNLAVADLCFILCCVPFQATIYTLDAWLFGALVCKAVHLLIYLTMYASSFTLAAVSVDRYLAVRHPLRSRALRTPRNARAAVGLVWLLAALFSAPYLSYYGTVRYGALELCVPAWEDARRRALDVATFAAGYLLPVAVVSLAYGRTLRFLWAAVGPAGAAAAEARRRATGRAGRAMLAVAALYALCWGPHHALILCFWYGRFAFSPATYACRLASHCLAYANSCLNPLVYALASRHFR
OX1R antag-1: human HCRTR1 antagonism; actives 0.43% (n = 330,000); inhibition, % at 5 µM; CHO/OX1R cells, Fluo-8 calcium fluorescence, orexin A; O43613; AID 434989;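 active means inhibition above its plate's threshold, mean inhibition of all tested compounds on the plate plus 3 SD, cut at about 37% in these data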
GPR7 antag: human neuropeptides B/W receptor 1 antagonism. GPR7-expressing cells, fluorescence antagonist assay. inhibition, % at 4.4 µM. P48145. AID 1861. actives 1.1% (n = 290,000); in the data active means inhibition above about 16%, passing the limit was not always enough;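 further: cells stimulated with the agonist NPW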
Target sequence (P48145 whole entry, looked up): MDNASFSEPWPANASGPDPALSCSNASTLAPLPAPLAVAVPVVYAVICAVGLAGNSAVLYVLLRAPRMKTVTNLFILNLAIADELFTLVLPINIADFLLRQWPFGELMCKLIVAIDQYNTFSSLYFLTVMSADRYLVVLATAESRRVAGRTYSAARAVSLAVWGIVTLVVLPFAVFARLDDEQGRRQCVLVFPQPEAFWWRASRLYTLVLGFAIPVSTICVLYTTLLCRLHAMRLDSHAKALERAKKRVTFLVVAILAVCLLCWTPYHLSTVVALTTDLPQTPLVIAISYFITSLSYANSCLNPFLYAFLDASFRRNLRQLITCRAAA
OX1R antag-2: antagonists of human orexin 1 receptor (OX1R). O43613. actives 1.8% (n = 330,000). AID 485270. inhibition, % at 6.6 µM. OX1R-expressing cells, FRET antagonist read-out; in the data active means inhibition mostly above about 38%, no sharp cut-off; inactive means mostly below about 40%
Large screens that a line does not name were inactive.

COc1ccc(CCNC(=O)c2ccc(=O)[nH]n2)cc1OC	CHO parental Ca 39.6
O=C1c2ccccc2-c2onc3ccc(NCCCn4ccnc4)c1c23	CHO parental Ca 40, OX1R antag-1 57, OX1R antag-2 46 (no result: GalR3 antagonist)
CCCCOc1ncnc2c1[nH]c1ccc(C)cc12	CHO parental Ca 56
c1ccc2c(c1)[nH]c1c(N3CCC4(CC3)OCCO4)ncnc12	CHO parental Ca 59.9, OX1R antag-2 65.7 (no result: GalR3 antagonist)
CC(=O)c1c(C)[nH]c(C(=O)OCC(=O)Nc2cccc(S(=O)(=O)N3CCCC3)c2)c1C	OX1R antag-1 39
CC(C)n1ncc2c(C(=O)N3CCN(Cc4ccc(Br)s4)CC3)cc(C3CC3)nc21	none (no result: GPR7 antag)
CNc1nc(-c2ccc3c(c2)CCN3C(=O)CC(C)(C)C)c(C)s1	none
Cc1cc(C(=O)O)c2ccccc2n1	none
O=C(NCC(c1ccco1)N1CCOCC1)c1ccc([N+](=O)[O-])cc1 (stereo not given)	OX1R antag-2 67
Cc1cccc(/C=N/NC(=O)c2cc(C3CC3)nc3ccccc23)n1	OX1R antag-2 74
COc1ccc(OCc2ccc(C(=O)NN)cc2)cc1	none
O=C1COc2ccc(C(=O)COC(=O)CCCOc3ccccc3)cc2N1	none (no result: CHO parental Ca, OX1R antag-1, GPR7 antag, OX1R antag-2)
COCCNS(=O)(=O)c1ccc2c(c1)C(=O)c1cc(S(=O)(=O)NCCOC)ccc1-2	OX1R antag-2 66
Cc1ccc(C(=O)N2CCCC2(C)C(=O)NCC(C)C)cc1F (stereo not given)	none (no result: CHO parental Ca, OX1R antag-1, GPR7 antag, OX1R antag-2)
Cc1ccccc1NC(=O)OCc1cccnc1Oc1ccc(Cl)cc1	none
O=C(Cn1cnc2ccccc21)Nc1ccc(SC(F)F)cc1	CHO parental Ca 46.5, GalR3 antagonist 73.8
COC(=O)c1ccc(SC)cn1	none
NC1=NC(=O)/C(=C\c2cc([N+](=O)[O-])ccc2Cl)S1	OX1R antag-2 49
Nc1ccc(C(=O)Nc2ccc(OC(F)(F)C(F)F)c(NC(=O)c3ccc(N)cc3)c2)cc1	none
CNC[C@H]1OCc2ccccc2-c2ccccc2C(=O)N([C@H](C)CO)C[C@H]1C	none (no result: CHO parental Ca, OX1R antag-1, GPR7 antag, OX1R antag-2)
COc1cc(C2CC(=O)c3c([nH]c(C(=O)OCCOC(C)C)c3C)C2)cc(OC)c1OC (stereo not given)	CHO parental Ca 31, GPR7 antag 18
COc1cc2nc(/C=C/c3ccc(N(C)C)cc3)sc2cc1SC	CHO parental Ca 52, OX1R antag-1 60
CCCCN(CC)CCNC(=O)C1CCN(S(=O)(=O)c2cccc3nsnc23)CC1	OX1R antag-2 51
COC(=O)c1c(NC(=O)C2c3ccccc3Oc3ccccc32)sc(C)c1C	none
CC(=O)Oc1cccc(Nc2ncnc3ccccc23)c1	none
CCN(CC)C(=O)c1ccc2nc3ccccc3nc2c1	OX1R antag-2 65.4
COc1cccc(N2CCN(c3ncnc4c3[nH]c3ccccc34)CC2C)c1 (stereo not given)	CHO parental Ca 89.0, OX1R antag-1 91.1, OX1R antag-2 112.2
CCCOC1OC(=O)c2c1ccc(OC)c2OC (stereo not given)	none
Cc1ccc([C@H]2C(C(=O)O)=CC[C@@H](c3ccc(C(C)C)cc3)N2S(=O)(=O)c2ccc(C)cc2)cc1	CHO parental Ca 36.6 (no result: GPR7 antag)
Cc1ccccc1-n1nc2c(c1NC(=O)c1cc3ccccc3oc1=O)CS(=O)C2 (stereo not given)	OX1R antag-2 46 (no result: GalR3 antagonist)
CN(C)S(=O)(=O)Oc1ccc(C(=O)Nc2cccc(C(F)(F)F)c2)cc1	CHO parental Ca 53, OX1R antag-2 51
C/C(=N\NC(=O)c1nnn(-c2nonc2N)c1C)c1ccc(-c2ccccc2)cc1	GPR7 antag 20
COc1ccc(-c2cc(C(=O)OC3CCOC3=O)c3ccccc3n2)cc1 (stereo not given)	OX1R antag-2 53
COc1ccc(OC)c(/C=N\NC(=O)c2cc3c(ccc4ccccc43)o2)c1	OX1R antag-2 73
Cc1cccc(C)c1-n1nnnc1C1c2ccccc2C(=O)N1CCCN1CCOCC1 (stereo not given)	none (no result: CHO parental Ca, OX1R antag-1, GPR7 antag, OX1R antag-2)
O=C(Cn1cnc2cc([N+](=O)[O-])ccc2c1=O)NC1CCS(=O)(=O)C1 (stereo not given)	OX1R antag-2 63
COc1ccccc1NS(=O)(=O)c1cccc(NC(=O)NCCCl)c1	none
O=C(OCCOc1ccccc1Cl)c1ccc(-n2cnnn2)cc1	GPR7 antag 17
CC(=O)N/C(=C/c1ccc([N+](=O)[O-])cc1)C(=O)O	none
N#C/C(=C\c1ccc(Cl)cc1Cl)c1n[nH]c(Cn2cncn2)n1	none
CCCCn1c(N)c(N(C)C(=O)c2cc3c(s2)CCCCC3)c(=O)[nH]c1=O	none (no result: GPR7 antag)
O=[N+]([O-])c1cc(S(=O)(=O)N2CCCC2)ccc1NCCCN1CCOCC1	OX1R antag-2 50.9
N/C(Cc1ccc(Cl)c(Cl)c1)=N\OC(=O)c1cccs1	GPR7 antag 20.3
CC12CCC3c4ccc(O)cc4CCC3C1CCC2=O (stereo not given)	none (no result: GPR7 antag)
O=C(Nc1ncn[nH]1)c1ccc([N+](=O)[O-])cc1[N+](=O)[O-]	OX1R antag-2 53
CCc1cc2c(nc1CC)CCCN2S(=O)(=O)c1ccccc1	none (no result: CHO parental Ca, OX1R antag-1, GPR7 antag, OX1R antag-2)
CC(C)c1cc(C(=O)OCC(=O)NC(=O)NCc2ccco2)c(O)c(C(C)C)c1	GPR7 antag 17
Oc1c(C=Nc2cccc3cccnc23)sc2ccccc12	CHO parental Ca 49.0, OX1R antag-1 99.0
CCc1ccc(NC(=O)[C@H](NC(=O)[C@@H]2Cc3ccccc3CN2)c2ccccc2)cc1	none
O=C(NCc1csc2ccccc12)Nc1cc(Cl)cc(Cl)c1	OX1R antag-2 52
Cc1cccc(OCCC(=O)Nc2ccc(C)c(S(=O)(=O)N3CCOCC3)c2)c1	none (no result: GPR7 antag)
CSc1cccc(N2CC(C(=O)N(Cc3nnc(-c4ccccc4Cl)o3)C3CC3)CC2=O)c1 (stereo not given)	OX1R antag-2 58.3
Cc1csc(NC(=O)CCc2c(C)nc3cc(-c4ccc(Cl)cc4)nn3c2C)n1	none
O=[N+]([O-])c1ccc(Cl)c(S(=O)(=O)/N=C(/c2ccccc2)N2CCOCC2)c1	OX1R antag-2 51.3
CCCNC(=O)COC(=O)c1c2c(nc3ccccc13)CCC2	none
O=C(CNC(=O)c1ccco1)N=Nc1c(O)[nH]c2ccc(Br)cc12	OX1R antag-2 36.4
CCOC(=O)c1cc2c(=O)n3ccccc3nc2n(Cc2ccco2)c1=NC(=O)c1cccnc1	OX1R antag-2 51.8
O=[N+]([O-])c1cc(/C=N/N2CCCCC2)ccc1Cl	none
CC(=O)NC(=S)Nc1ccc(S(=O)(=O)Nc2nc(C)cc(C)n2)cc1	none
O=C(c1ccco1)N1CCN(C2CN(Cc3cn(Cc4ccccc4C(F)(F)F)nn3)S(=O)(=O)C2)CC1 (stereo not given)	none (no result: CHO parental Ca, OX1R antag-1, GPR7 antag, OX1R antag-2)
